# Test results: paper PMC6923438 (Saudi Journal of Biological Sciences, 2019)
# Columns and labels:
# 3T3-L1 adipocyte = experiment: Glucose consumption in 3T3-L1 adipocyte; type: cell-based
# STZ-induced T1DM [1] = type: in vivo; settings: glibenclamide group (2.5 mg/kg), STZ induced mice
# Outline: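 Swiss albino mice (20 ± 5 g, either sex) were given STZ 40 mg/kg i.p. for 5 days; mice with fasting glucose >220 mg/dl were taken as diabetic (18/group). They were dosed orally once daily for 2 weeks. Tail-vein glucose (glucometer) and body weight were recorded at intervals; weight loss was taken as day 1 versus pre-sacrifice weight. Liver and kidneys were weighed at sacrifice for organ index.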
# 3T3-L1 preadipocyte = 3T3-L1 preadipocyte differentiation; type: cell-based; settings: Oil Red O, TG content; vs induced control
# Outline: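 3T3-L1 cells seeded at 2×10^4 cells/mL in 6-well plates. Differentiation was induced in DMEM with insulin (10 µg/mL), IBMX (0.5 mM), dexamethasone (1 µM) and 10% FBS for 48 h, then DMEM with insulin and FBS, then basic medium changed every 48 h. Test compound (12.5, 25, 50 µg/mL) was present throughout. Lipid droplets stained with Oil Red O 10 days after induction.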
# STZ-induced T1DM [2] = experiment: Pancreatic islet mass and pancreas histopathology in STZ-induced T1DM; type: in vivo, mice
# Outline: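 STZ-diabetic mice (40 mg/kg i.p. × 5 days; glucose >220 mg/dl) were gavaged daily for 2 weeks with test compound at 10 or 20 mg/kg, or glibenclamide 2.5 mg/kg. Pancreas was formalin-fixed, paraffin-embedded, cut at 5 µm and stained with H&E. Islet mass was calculated as pancreas weight × relative β-cell area on slides; ANOVA versus model group.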
# gut microbiota = experiment: 16S rRNA gene sequencing of caecal content, STZ induced diabetic rats; type: in vivo; settings: STZ + Gli (2.5 mg/kg)
smiles,measurement,setting,value
"COc1ccc(Cl)cc1C(=O)NCCc1ccc(S(=O)(=O)NC(=O)NC2CCCCC2)cc1 [Glibenclamide, glibenclamide]",Glucose consumption (in words),3T3-L1 adipocyte,significantly increased
same,Glucose consumption,3T3-L1 adipocyte; 1 µg/mL,12.62 ± 0.67 mmol/L
same,renal index,STZ-induced T1DM [1],1.41 ± 0.13
same,3T3-L1 preadipocyte differentiation,3T3-L1 preadipocyte,significant differentiation
same,pancreas histopathology,STZ-induced T1DM [2]; STZ induced type I DM,almost similar histopathology effect
same,β-cell mass,"STZ-induced T1DM [2]; glibenclamide group (2.5 mg/kg), STZ induced mice",1.5 ± 0.02
same,"Actinobacteria, 16S rRNA gene sequencing of caecal content",gut microbiota,0.35 ± 0.03
same,"Bacteroidates, 16S rRNA gene sequencing of caecal content",gut microbiota,0.28 ± 0.05
same,"Bacteroidetes, 16S rRNA gene sequencing of caecal content",gut microbiota,0.23 ± 0.09
same,"Bifldobacteriales, 16S rRNA gene sequencing of caecal content",gut microbiota,0.5 ± 0.04
same,"Burkholderiaies, 16S rRNA gene sequencing of caecal content",gut microbiota,0.34 ± 0.04
same,"Campylobacterioles, 16S rRNA gene sequencing of caecal content",gut microbiota,0.61 ± 0.09
same,"Clostridiales, 16S rRNA gene sequencing of caecal content",gut microbiota,0.29 ± 0.05
same,"Coriobacteriales, 16S rRNA gene sequencing of caecal content",gut microbiota,0.32 ± 0.09
same,"Cyanobacteria, 16S rRNA gene sequencing of caecal content",gut microbiota,0.3 ± 0.07
same,"Desulfovibrionales, 16S rRNA gene sequencing of caecal content",gut microbiota,0.25 ± 0.06
same,"Enterobacteriales, 16S rRNA gene sequencing of caecal content",gut microbiota,0.3 ± 0.06
same,"Eryslpelotrichales, 16S rRNA gene sequencing of caecal content",gut microbiota,0.5 ± 0.07
same,"Firmicutes, 16S rRNA gene sequencing of caecal content",gut microbiota,0.22 ± 0.07
same,"Lactibacllales, 16S rRNA gene sequencing of caecal content",gut microbiota,0.25 ± 0.03
same,"Proteobacteria, 16S rRNA gene sequencing of caecal content",gut microbiota,0.28 ± 0.04
same,"Selenomonadales, 16S rRNA gene sequencing of caecal content",gut microbiota,0.16 ± 0.03
same,"Verrucomicrobia, 16S rRNA gene sequencing of caecal content",gut microbiota,0.21 ± 0.07
same,"Verrucomicrobiales, 16S rRNA gene sequencing of caecal content",gut microbiota,0.36 ± 0.08
